We go through twelve compounds from ChEMBL document CHEMBL2417518, “Vinyl sulfone-based peptidomimetics as anti-trypanosomal agents: design, synthesis, biological and computational evaluation” (J Med Chem, 2013).

The nature of series [1]: Selectivity for bloodstream form of Trypanosoma brucei brucei MITat1.1 over human HL60 cells. On the set-up: species or system HL-60. An outline of the steps:
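Both were measured by seeding at 2×10^5 cells/ml with varying inhibitor concentrations, reading absorbance at 540 and 595 nm, and comparing to inhibitor-free controls.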

Series [2] has as its system Trypanosoma brucei brucei. Kind of series: Antitrypanosomal activity against bloodstream form of Trypanosoma brucei brucei MITat1.1 after 6 to 8 hrs by Alamar Blue assay. It counts as functional, organism-based. Particulars: in the assay text read “after 24 hrs” for “after 6 to 8 hrs”. An outline of the steps:
(§1)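 T. b. brucei MITat1.1 cultured in HMI-9 with 10% heat-inactivated FBS, subcultured 1:10 every 24 h to stay in log phase, 37°C, 5% CO2. Seeded at 2×10^5 cells/ml with varying inhibitor concentrations or DMSO alone. Alamar Blue added after 6-8 h, total incubation 24 h. Absorbance read at 540 and 595 nm. EC50 from 4-parameter logistic fit of percent inhibition versus controls.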
For orientation: The colour change of resazurin is a common sign of viable cells or microbes.

In series [3] the test system is Trypanosoma brucei brucei. The series is described as follows: Antitrypanosomal activity against bloodstream form of Trypanosoma brucei brucei MITat1.1 after 24 hrs by Alamar Blue assay.
In series [4] the test system is Trypanosoma brucei brucei. Kind of series: Antitrypanosomal activity against bloodstream form of Trypanosoma brucei brucei MITat1.1 assessed as bigeye phenotype at 55.6 uM after 24 hrs by epifluorescence microscopy relative to untreated control. Type of series: functional, organism-based. An outline of the steps: (§2)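 Trypanosomes exposed to the stated concentration at 37°C for 24 h, then fixed 10 min at 37°C in 3% (w/v) paraformaldehyde (final). Washed in PBS with 15 mM sodium azide, then in water, and settled on poly-L-lysine coated coverslips. Kinetoplast/nucleus counts and morphology scored by epifluorescence microscopy against an untreated control.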

The subject of series [5] is Trypanosoma brucei brucei. Kind of series: Antitrypanosomal activity against bloodstream form of Trypanosoma brucei brucei MITat1.1 assessed as increase in multinucleate cells at 55.6 uM after 24 hrs by epifluorescence microscopy relative to untreated control. Type of series: functional, organism-based. An outline of the steps:
as §2

The subject of series [6] is Trypanosoma brucei brucei. Kind of series: Antitrypanosomal activity against bloodstream form of Trypanosoma brucei brucei. It counts as functional, organism-based. An outline of the steps: as §1
The test system of series [7] is Trypanosoma brucei brucei. Kind of series: Antitrypanosomal activity against bloodstream form of Trypanosoma brucei brucei MITat1.1 assessed as bigeye phenotype at 0.78 uM after 24 hrs by epifluorescence microscopy relative to untreated control. It counts as functional, organism-based. An outline of the steps: as §2
Series [8] deals with Trypanosoma brucei brucei. Kind of series: Antitrypanosomal activity against bloodstream form of Trypanosoma brucei brucei MITat1.1 assessed as increase in multinucleate cells at 0.78 uM after 24 hrs by epifluorescence microscopy relative to untreated control. It counts as functional, organism-based. An outline of the steps: as §2
A further series concerns HL-60. Kind of series: Cytotoxicity against human HL60 cells after 48 hrs by Alamar Blue assay. Type of series: cell-based. Particulars: hl-60, 48 h. An outline of the steps: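 HL-60 cells grown in RPMI-1640 with 10% heat-inactivated FBS, penicillin/streptomycin and 2 mM L-glutamine, 37°C, 5% CO2. Seeded at 2×10^5 cells/ml with varying inhibitor concentrations or DMSO alone. Alamar Blue added after 30-32 h, total incubation 48 h. Absorbance read at 540 and 595 nm. EC50 derived from percent signal inhibition versus inhibitor-free controls.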

Structures are written as SMILES. pEC50, pIC50: −log10 of the molar value. Activity calls are given as the source filed them. The calls are words filed in the database; no cut-off is given here.

For the compound `COc1cc(Br)c(S(=O)(=O)NCCCC[C@@H](/C=C/S(=O)(=O)c2ccccc2)NC(=O)[C@H](Cc2ccccc2)NC(=O)OCc2ccccc2)cc1OC`, the Selectivity ratio in [1] is recorded as above 177.4. Also, in series [2], the Activity result was “Dose-dependent effect” and the pEC50 (commonly the negative decadic logarithm of the EC50, by convention in mol/L) is 6.51.
With `CC(C)(C)OC(=O)NCCCC[C@@H](/C=C/S(=O)(=O)c1cccc2ccccc12)NC(=O)[C@H](Cc1ccccc1)NC(=O)OCc1ccccc1`, in [1], the Selectivity ratio is listed as above 80.1. Besides, the Activity entry in series [2] was “Dose-dependent effect”. The compound further showed a negative-log EC50 (pEC50) in series [3] of 6.17.
`CC(C)(C)OC(=O)NCCCC[C@@H](/C=C/S(=O)(=O)c1ccc2ccccc2c1)NC(=O)[C@H](Cc1ccccc1)NC(=O)OCc1ccccc1`: the Selectivity ratio in series [1] is listed as above 53.4. Further, in series [2], the Activity entry is “Dose-dependent effect” and the pEC50 is 5.99.
For the compound `CC(C)(C)OC(=O)NCCCC[C@@H](/C=C/S(=O)(=O)c1ccccc1)NC(=O)[C@@H]1CCCN1C(=O)OCc1ccccc1`, the Selectivity ratio in [1] is above 5.7. In series [2], the Activity entry was “Dose-dependent effect”. For the same compound, the pEC50 in [3] was 5.00.
`CN1CCN(C(=O)N[C@@H](Cc2ccccc2)C(=O)N[C@H](/C=C/S(=O)(=O)c2ccccc2)CCc2ccccc2)CC1` [K-777]: the outcome in [4] and in [5] was Active. Moreover, the Selectivity ratio in series [1] was above 9.9. In addition, in [2], the Activity result was “Dose-dependent effect”. The pIC50 (in general, the negative decadic logarithm of the IC50, by convention in mol/L) in series [6] was 7.00. For the same compound, the negative logarithm of the EC50 (pEC50) in [3] is 5.25.
With `CC(C)(C)OC(=O)NCCCC[C@@H](CCS(=O)(=O)c1ccccc1)NC(=O)[C@H](Cc1ccccc1)NC(=O)OCc1ccccc1`, the Selectivity ratio in series [1] is reported as above 2.1. For the same compound, the Activity entry in series [2] was “Dose-dependent effect”. Further, the pEC50 in series [3] is 4.58.
With `CC(C)C[C@H](NC(=O)OCc1ccccc1)C(=O)N[C@H](/C=C/S(=O)(=O)c1ccccc1)CCCCNC(=O)OC(C)(C)C`, in series [1], the Selectivity ratio is listed as above 46.6. Also, in [2], the Activity entry is “Dose-dependent effect” and the negative-log EC50 (pEC50) was 5.93.
For `Cl.NCCCC[C@@H](/C=C/S(=O)(=O)c1ccccc1)NC(=O)[C@H](Cc1ccccc1)NC(=O)OCc1ccccc1` the same measures were above 2.4, “Dose-dependent effect” and 4.65.
`CC(C)(C)OC(=O)NCCCC[C@@H](/C=C/S(=O)(=O)c1ccccc1)NC(=O)[C@H](Cc1ccccc1)NC(=O)OCc1ccccc1`: in [1], the Selectivity ratio is recorded as above 83. In addition, the Activity entry in series [2] was “Dose-dependent effect”. The negative-log EC50 (pEC50) in series [3] is 6.18.
Regarding `Cc1ccc(S(=O)(=O)NCCCC[C@@H](/C=C/S(=O)(=O)c2ccccc2)NC(=O)[C@H](Cc2ccccc2)NC(=O)OCc2ccccc2)cc1`, the Selectivity ratio in [1] is above 220. In series [2], the Activity result is “Dose-dependent effect” and the negative-log EC50 (pEC50) was 6.60.
Regarding `O=C(N[C@@H](Cc1ccccc1)C(=O)N[C@H](/C=C/S(=O)(=O)c1ccccc1)CCCCNS(=O)(=O)c1cccc2ccccc12)OCc1ccccc1`, the result in series [7] was Active. Moreover, in [8], the result was Active. For the same compound, in series [1], the Selectivity ratio is above 785.7. Also, in series [2], the Activity result was “Dose-dependent effect” and the pEC50 is 7.15.
`CC(C)(C)OC(=O)NCCCC[C@@H](/C=C/C(=O)c1ccccc1)NC(=O)[C@H](Cc1ccccc1)NC(=O)OCc1ccccc1`: the Activity entry in the series on HL-60 is reported as “Toxic”. For the same compound, the Selectivity ratio in [1] is recorded as above 67.1. Besides, in series [2], the Activity entry was “Dose-dependent effect” and the pEC50 was 6.09.
